Tests used:
Brain [1] = assay: Toxicity in mouse assessed as effect on iron level in brain per gram of organ at 0.4 mmol/kg, ip qd for 5 days; type: organism-based; conditions: in vivo, 120 h
Femur = assay: Detoxification activity against lead-induced toxicity in mouse assessed as reduction lead level in femurs per gram of organ at 0.4 mmol/kg, ip qd for 5 days measured 24 hrs last post dose by synchrotron X-ray fluorescence analysis; type: functional
Method in brief: (§1)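 Lead-loaded mice were given normal saline vehicle (negative control) or test agent at 0.2, 0.4 or 0.6 mmol/kg. Lead was measured in liver, kidney, left femur and brain and reported as mean ± SD µg Pb/g organ against the NS group.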

Brain [2] = assay: Detoxification activity against lead-induced toxicity in mouse assessed as reduction lead level in brain per gram of organ at 0.4 mmol/kg, ip qd for 5 days measured 24 hrs last post dose by synchrotron X-ray fluorescence analysis; type: functional; method in brief: as §1
Kidney [3] = assay: Detoxification activity against lead-induced toxicity in mouse assessed as reduction lead level in kidney per gram of organ at 0.4 mmol/kg, ip qd for 5 days measured 24 hrs last post dose by synchrotron X-ray fluorescence analysis; type: functional; method in brief: as §1
Liver [4] = assay: Detoxification activity against lead-induced toxicity in mouse assessed as reduction lead level in liver per gram of organ at 0.4 mmol/kg, ip qd for 5 days measured 24 hrs last post dose by synchrotron X-ray fluorescence analysis; type: functional; method in brief: as §1
[5] = Detoxification activity against lead-induced toxicity in mouse assessed as reduction lead level in feces at 0.4 mmol/kg, ip qd for 5 days measured 24 hrs last post dose by synchrotron X-ray fluorescence analysis; type: functional
Method in brief: (§2)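 Lead-loaded mice were given normal saline vehicle, DL-penicillamine or NaDMS (positive controls), or test agent, each at 0.4 mmol/kg; n = 12 per group. Lead was measured in feces and urine and reported as mean ± SD µg Pb/g excrement against the NS group.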

[6] = Detoxification activity against lead-induced toxicity in mouse assessed as reduction lead level in urine at 0.4 mmol/kg, ip qd for 5 days measured 24 hrs last post dose by synchrotron X-ray fluorescence analysis; type: functional; method in brief: as §2
Brain [7] = assay: Toxicity in mouse assessed as effect on copper level in brain per gram of organ at 0.4 mmol/kg, ip qd for 5 days; type: organism-based; conditions: in vivo, 120 h
Brain [8] = assay: Toxicity in mouse assessed as effect on zinc level in brain per gram of organ at 0.4 mmol/kg, ip qd for 5 days; type: organism-based; conditions: in vivo, 120 h
Brain [9] = assay: Toxicity in mouse assessed as effect on manganese level in brain per gram of organ at 0.4 mmol/kg, ip qd for 5 days; type: organism-based; conditions: in vivo, 120 h
Brain [10] = assay: Toxicity in mouse assessed as effect on calcium level in brain per gram of organ at 0.4 mmol/kg, ip qd for 5 days; type: organism-based; conditions: in vivo, 120 h
Liver [11] = assay: Toxicity in mouse assessed as effect on iron level in liver per gram of organ at 0.4 mmol/kg, ip qd for 5 days; type: organism-based; conditions: in vivo, 120 h
Liver [12] = assay: Toxicity in mouse assessed as effect on copper level in liver per gram of organ at 0.4 mmol/kg, ip qd for 5 days; type: organism-based; conditions: in vivo, 120 h
Liver [13] = assay: Toxicity in mouse assessed as effect on zinc level in liver per gram of organ at 0.4 mmol/kg, ip qd for 5 days; type: organism-based; conditions: in vivo, 120 h
Liver [14] = assay: Toxicity in mouse assessed as effect on manganese level in liver per gram of organ at 0.4 mmol/kg, ip qd for 5 days; type: organism-based; conditions: in vivo, 120 h
Liver [15] = assay: Toxicity in mouse assessed as effect on calcium level in liver per gram of organ at 0.4 mmol/kg, ip qd for 5 days; type: organism-based; conditions: in vivo, 120 h
Kidney [16] = assay: Toxicity in mouse assessed as effect on iron level in kidney per gram of organ at 0.4 mmol/kg, ip qd for 5 days; type: organism-based; conditions: in vivo, 120 h
Kidney [17] = assay: Toxicity in mouse assessed as effect on copper level in kidney per gram of organ at 0.4 mmol/kg, ip qd for 5 days; type: organism-based; conditions: in vivo, 120 h
Kidney [18] = assay: Toxicity in mouse assessed as effect on zinc level in kidney per gram of organ at 0.4 mmol/kg, ip qd for 5 days; type: organism-based; conditions: in vivo, 120 h
Kidney [19] = assay: Toxicity in mouse assessed as effect on manganese level in kidney per gram of organ at 0.4 mmol/kg, ip qd for 5 days; type: organism-based; conditions: in vivo, 120 h
Kidney [20] = assay: Toxicity in mouse assessed as effect on calcium level in kidney per gram of organ at 0.4 mmol/kg, ip qd for 5 days; type: organism-based; conditions: in vivo, 120 h
Mus musculus = assay: Toxicity in mouse assessed as change in bodyweight at 0.4 mmol/kg, ip qd for 5 days; type: organism-based; conditions: in vivo, 120 h
Method in brief: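 Lead-loaded mice were given normal saline vehicle or test agent at 0.4 mmol/kg. Body weights were recorded and compared with the NS group to assess growth.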

[21] = Apparent permeability from apical to basolateral side of human Caco2 cells at 4 mM up to 120 mins by HPLC analysis; type: ADME, cell-based; conditions: Caco-2
Method in brief: (§3)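 Permeability measured across Caco-2 cell monolayers.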

[22] = Apparent permeability from basolateral to apical side of human Caco2 cells at 4 mM up to 120 mins by HPLC analysis; type: ADME, cell-based; conditions: Caco-2; method in brief: as §3
Caco-2 = assay: Efflux ratio of permeability […] in human Caco2 cells at 4 mM up to 120 mins by HPLC analysis; type: ADME, cell-based; conditions: caco-2, 2 h, 4000 µM; method in brief: as §3

Row | SMILES | Activity (Brain [1]) | Activity (Femur) | Activity (Brain [2]) | Activity (Kidney [3]) | Activity (Liver [4]) | Activity [5] | Activity [6] | Activity (Brain [7]) | Activity (Brain [8]) | Activity (Brain [9]) | Activity (Brain [10]) | Activity (Liver [11]) | Activity (Liver [12]) | Activity (Liver [13]) | Activity (Liver [14]) | Activity (Liver [15]) | Activity (Kidney [16]) | Activity (Kidney [17]) | Activity (Kidney [18]) | Activity (Kidney [19]) | further results
1 | CC1(C)SC(C(=O)O)C(C(=O)N[C@@H](CCC(N)=O)C(=O)O)S1 (some centres undefined) | 57.66 µg/g | 14.59 µg/g | 1.02 µg/g | 6.86 µg/g | 3.07 µg/g | 4.5 µg/g | 2.89 µg/g | 2.64 µg/g | 34.68 µg/g | 0.69 µg/g | 71.82 µg/g | 153.02 µg/g | 3.76 µg/g | 37.85 µg/g | 1.37 µg/g | 59.07 µg/g | 94.48 µg/g | 3.59 µg/g | 28.09 µg/g | 1.33 µg/g | Activity (Kidney [20]): 76.93 µg/g; Activity (Mus musculus): 29.6 g
2 | CC(C)(S)C(N)C(=O)O (racemic) [DL-PENICILLAMINE] | – | 14.99 µg/g | 1.61 µg/g | 7.24 µg/g | 3.52 µg/g | 3.26 µg/g | 1.94 µg/g | – | – | – | – | – | – | – | – | – | – | – | – | – | Papp A→B at 2 h, 4000 µM [21]: 13.1 ×10⁻⁶ cm/s; Papp B→A at 2 h, 4000 µM [22]: 11.5 ×10⁻⁶ cm/s; Ratio (Caco-2): 1.14
3 | O=C([O-])C(S)C(S)C(=O)[O-].[Na+].[Na+] (centres undefined) | – | 14.31 µg/g | 1.72 µg/g | 6.23 µg/g | 4.75 µg/g | 4.59 µg/g | 1.79 µg/g | – | – | – | – | – | – | – | – | – | – | – | – | – | Papp A→B at 2 h, 4000 µM [21]: 11 ×10⁻⁶ cm/s; Papp B→A at 2 h, 4000 µM [22]: 10 ×10⁻⁶ cm/s; Ratio (Caco-2): 1.1
4 | CC(C)C[C@H](NC(=O)C1SC(C)(C)SC1C(=O)O)C(=O)O (some centres undefined) | 57.49 µg/g | 16.33 µg/g | 1.44 µg/g | 7.32 µg/g | 3.64 µg/g | 3.99 µg/g | 3.44 µg/g | 2.6 µg/g | 32.49 µg/g | 0.7 µg/g | 69.29 µg/g | 153.8 µg/g | 3.59 µg/g | 37.88 µg/g | 1.41 µg/g | 59.8 µg/g | 93.02 µg/g | 3.65 µg/g | 26.99 µg/g | 1.41 µg/g | Activity (Kidney [20]): 76.48 µg/g; Activity (Mus musculus): 29.7 g
5 | CC(C)[C@H](NC(=O)C1SC(C)(C)SC1C(=O)O)C(=O)O (some centres undefined) | 57.35 µg/g | 14.93 µg/g | 1.49 µg/g | 6.16 µg/g | 3.19 µg/g | 4.76 µg/g | 2.65 µg/g | 2.55 µg/g | 34.51 µg/g | 0.76 µg/g | 72 µg/g | 155.25 µg/g | 3.51 µg/g | 36.49 µg/g | 1.4 µg/g | 60.24 µg/g | 95.56 µg/g | 3.62 µg/g | 27.64 µg/g | 1.4 µg/g | Activity (Kidney [20]): 76.97 µg/g; Activity (Mus musculus): 29.9 g
6 | CC1(C)SC(C(=O)O)C(C(=O)N[C@@H](Cc2ccccc2)C(=O)O)S1 (some centres undefined) | 56.31 µg/g | 16.75 µg/g | 1.11 µg/g | 6.61 µg/g | 4.6 µg/g | 4.85 µg/g | 1.72 µg/g | 2.59 µg/g | 34.51 µg/g | 0.75 µg/g | 69.84 µg/g | 154.97 µg/g | 3.63 µg/g | 36.69 µg/g | 1.31 µg/g | 60.61 µg/g | 94.82 µg/g | 3.59 µg/g | 27.57 µg/g | 1.43 µg/g | Activity (Kidney [20]): 76.76 µg/g; Activity (Mus musculus): 29.9 g
7 | CC1(C)SC(C(=O)O)C(C(=O)N[C@@H](CCC(=O)O)C(=O)O)S1 (some centres undefined) | 57.57 µg/g | 13.69 µg/g | 1.22 µg/g | 7.21 µg/g | 5.64 µg/g | 4.49 µg/g | 2.65 µg/g | 2.5 µg/g | 34.99 µg/g | 0.77 µg/g | 69.99 µg/g | 154.4 µg/g | 3.72 µg/g | 38.01 µg/g | 1.4 µg/g | 60.4 µg/g | 93.97 µg/g | 3.73 µg/g | 28.16 µg/g | 1.35 µg/g | Activity (Kidney [20]): 77.45 µg/g; Activity (Mus musculus): 30.5 g
8 | CC1(C)SC(C(=O)O)C(C(=O)NCC(=O)O)S1 (centres undefined) | 57.03 µg/g | 20.82 µg/g | 1.39 µg/g | 6.68 µg/g | 3.29 µg/g | 4.53 µg/g | 2.07 µg/g | 2.5 µg/g | 34.31 µg/g | 0.74 µg/g | 71.4 µg/g | 154.3 µg/g | 3.58 µg/g | 36.35 µg/g | 1.29 µg/g | 60.01 µg/g | 94.4 µg/g | 3.62 µg/g | 27.68 µg/g | 1.31 µg/g | Activity (Kidney [20]): 76.17 µg/g; Activity (Mus musculus): 30.4 g
9 | CC1(C)SC(C(=O)O)C(C(=O)N[C@@H](Cc2c[nH]c3ccccc23)C(=O)O)S1 (some centres undefined) | 56.94 µg/g | 17.66 µg/g | 1.21 µg/g | 7.5 µg/g | 5.59 µg/g | 4.14 µg/g | 2.84 µg/g | 2.39 µg/g | 33.04 µg/g | 0.78 µg/g | 69.35 µg/g | 153.84 µg/g | 3.76 µg/g | 36.96 µg/g | 1.4 µg/g | 59.69 µg/g | 93.07 µg/g | 3.69 µg/g | 27.99 µg/g | 1.4 µg/g | Activity (Kidney [20]): 76.92 µg/g; Activity (Mus musculus): 30.8 g
10 | CC1(C)SC(C(=O)O)C(C(=O)N[C@@H](CO)C(=O)O)S1 (some centres undefined) | 56.47 µg/g | 14.7 µg/g | 1.05 µg/g | 6.43 µg/g | 3.21 µg/g | 4.41 µg/g | 2.83 µg/g | 2.39 µg/g | 34.09 µg/g | 0.78 µg/g | 68.08 µg/g | 153.39 µg/g | 3.73 µg/g | 37 µg/g | 1.37 µg/g | 59.65 µg/g | 93.69 µg/g | 3.73 µg/g | 28.1 µg/g | 1.42 µg/g | Activity (Kidney [20]): 75.89 µg/g; Activity (Mus musculus): 31.5 g

Reference: ChEMBL document CHEMBL1681713, “Lead detoxification activities and ADMET hepatotoxicities of a class of novel 5-(1-carbonyl-L-amino-acid)-2,2-dimethyl-[1,3]dithiolane-4-carboxylic acids” (Bioorg Med Chem Lett, 2011)
